The record followed here is ChEMBL document CHEMBL4017492, “Discovery of a para-Acetoxy-benzyl Ester Prodrug of a Hydroxamate-Based Glutamate Carboxypeptidase II Inhibitor as Oral Therapy for Neuropathic Pain” (J Med Chem, 2017).

pIC50: −log10 of the molar value. Active and inactive are the calls of the source. The rule behind the calls is not given here.

Data set [1] concerns Plasma. The data set is described as follows: Prodrug conversion in CD1 mouse plasma assessed as 4-Carboxy-alpha-[3-(hydroxyamino)-3-oxopropyl]-benzenepropanoic acid formation at 10 mg/kg equiv of 4-Carboxy-alpha-[3-(hydroxyamino)-3-oxopropyl]-benzenepropanoic acid after 30 mins by LC-MS/MS analysis relative to 4-Carboxy-alpha-[3-(hydroxyamino)-3-oxopropyl]-benzenepropanoic acid alone. To be noted: in vivo, 0.5 h. The data set is classed as ADME, organism-based. The essentials:
(§1)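 Male CD-1 mice (25–30 g) given a single oral dose equivalent to 10 mg/kg of parent, in 50 mM HEPES-buffered saline at pH 7.4. Killed by pentobarbital at 30 min and blood taken by cardiac puncture into heparin. Plasma stored at −80 °C, then assayed for parent by LC-MS/MS on C18 with a formic acid/acetonitrile gradient. Mean ± SEM, n = 3.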

In data set [2] the target is Glutamate carboxypeptidase 2 (Homo sapiens, UniProt Q04609). The data set is described as follows: Inhibition of recombinant human glutamate carboxypeptidase 2 (44 to 750 residues) overexpressed in Drosophila Schneider S2 cells using [3H]-NAAG/NAAG as substrate preincubated for 15 mins followed by substrate addition measured after 20 mins by liquid scintillation counting method. Summed up:
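Radioenzymatic assay. rhGCPII (30 ng/mL) preincubated with inhibitor at varying concentrations for 15 min at 37 °C in 20 mM Tris, 150 mM NaCl, pH 8.0. Started with 0.31 μM NAAG plus 15 nM 3H-NAAG and run 20 min. Stopped with phosphate/EDTA/β-mercaptoethanol, pH 7.4. Released glutamate separated by ion exchange and counted by scintillation. IC50 obtained from inhibition curves.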

The test system of data set [3] is Plasma. The data set is described as follows: Prodrug conversion in mouse plasma assessed as 4-Carboxy-alpha-[3-(hydroxyamino)-3-oxopropyl]-benzenepropanoic acid formation at 10 uM measured upto 60 mins by LC-MS/MS analysis. The data set is classed as ADME, cell-free. To be noted: 1 h. Summed up:
(§2)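 Compounds at 10 μM spiked into mouse plasma and shaken at 37 °C. Triplicate aliquots taken at 0 and 60 min and quenched with 2 volumes of ice-cold acetonitrile containing losartan 5 μM as internal standard. Centrifuged and supernatant diluted with water. Parent loss and metabolites identified by LC–ESI-TOF on C18 using a formic acid/acetonitrile gradient and extracted-ion chromatograms.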

In data set [4] the test system is Rattus norvegicus. The data set is described as follows: Analgesic activity in Sprague-Dawley rat assessed as reduction in chronic constriction injury induced hyperalgesic neuropathic pain on ligated side at 4.6 mg/kg/day administered via oral gavage measured upto 8 days relative to vehicle-treated control. Format: functional, organism-based. Summed up:
(§3)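 Male Sprague–Dawley rats (200–250 g; n = 10–15 per group) with sciatic nerve loosely ligated (four 4.0 chromic gut ligatures, 1 mm apart). Testing began 10 days post-surgery. Plantar thermal stimulus (Hargreaves) applied to the hind paw, withdrawal latency read to 0.1 s. Dosed daily by oral gavage, and 1 h before each test session. Two sessions per week; compared with vehicle by Student's t-test.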

In data set [5] the test system is Rattus norvegicus. The data set is described as follows: Effect on response latency to thermal stimulus in Sprague-Dawley rat at 4.6 mg/kg administered via oral gavage relative to vehicle-treated control. Format: organism-based. To be noted: in vivo. Summed up: as §3
A short description of data set [6]: Prodrug conversion in Tris/NaCl buffer assessed as 4-Carboxy-alpha-[3-(hydroxyamino)-3-oxopropyl]-benzenepropanoic acid formation at pH 8. The essentials:
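Stability tested under the enzyme assay conditions: 30 min in aqueous buffer (20 mM Tris, 150 mM NaCl), pH 8.0.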

The subject of data set [7] is Plasma. The data set is described as follows: Prodrug conversion in CD1 mouse plasma assessed as 4-Carboxy-alpha-[3-(hydroxyamino)-3-oxopropyl]-benzenepropanoic acid formation at 10 mg/kg equiv of 4-Carboxy-alpha-[3-(hydroxyamino)-3-oxopropyl]-benzenepropanoic acid after 30 mins by LC-MS/MS analysis. The data set is classed as ADME, organism-based. To be noted: in vivo, 0.5 h. The essentials:
as §1

Data set [8] concerns Rattus norvegicus. As to the kind of experiment: Analgesic activity in Sprague-Dawley rat assessed as reduction in chronic constriction injury induced hyperalgesic neuropathic pain on ligated side at 100 mg/kg/day administered via oral gavage measured upto 8 days relative to vehicle-treated control. The data set is classed as functional, organism-based. Summed up: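 Male Sprague–Dawley rats (200–250 g; n = 10–15 per group) received sciatic nerve constriction with four loose 4.0 chromic gut ligatures spaced 1 mm apart. Testing began 10 days after surgery. Dosing was daily by oral gavage, given 1 h before testing on test days. Hind-paw withdrawal latency to a plantar thermal stimulus (Hargreaves) was read to 0.1 s, with normal response within 15 s. Difference score was nonligated minus ligated latency. Sessions were twice weekly, and groups were compared by t-test versus control.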

Data set [9] concerns Plasma. The data set is described as follows: Metabolic stability in mouse plasma at 10 uM measured upto 60 mins by LC-MS/MS analysis. Format: ADME, cell-free. To be noted: 1 h. The essentials: as §2
Data set [10] concerns Plasma. The data set is described as follows: Drug metabolism in mouse plasma assessed as 2-(4-(ethoxycarbonyl)benzyl)-5-(hydroxyamino)-5-oxopentanoic acid formation at 10 uM measured after 60 mins by LC-MS/MS analysis. The data set is classed as ADME, cell-free. To be noted: 1 h. Summed up: as §2

Sequence of Glutamate carboxypeptidase 2 (Q04609 whole entry, the tested form may be a part): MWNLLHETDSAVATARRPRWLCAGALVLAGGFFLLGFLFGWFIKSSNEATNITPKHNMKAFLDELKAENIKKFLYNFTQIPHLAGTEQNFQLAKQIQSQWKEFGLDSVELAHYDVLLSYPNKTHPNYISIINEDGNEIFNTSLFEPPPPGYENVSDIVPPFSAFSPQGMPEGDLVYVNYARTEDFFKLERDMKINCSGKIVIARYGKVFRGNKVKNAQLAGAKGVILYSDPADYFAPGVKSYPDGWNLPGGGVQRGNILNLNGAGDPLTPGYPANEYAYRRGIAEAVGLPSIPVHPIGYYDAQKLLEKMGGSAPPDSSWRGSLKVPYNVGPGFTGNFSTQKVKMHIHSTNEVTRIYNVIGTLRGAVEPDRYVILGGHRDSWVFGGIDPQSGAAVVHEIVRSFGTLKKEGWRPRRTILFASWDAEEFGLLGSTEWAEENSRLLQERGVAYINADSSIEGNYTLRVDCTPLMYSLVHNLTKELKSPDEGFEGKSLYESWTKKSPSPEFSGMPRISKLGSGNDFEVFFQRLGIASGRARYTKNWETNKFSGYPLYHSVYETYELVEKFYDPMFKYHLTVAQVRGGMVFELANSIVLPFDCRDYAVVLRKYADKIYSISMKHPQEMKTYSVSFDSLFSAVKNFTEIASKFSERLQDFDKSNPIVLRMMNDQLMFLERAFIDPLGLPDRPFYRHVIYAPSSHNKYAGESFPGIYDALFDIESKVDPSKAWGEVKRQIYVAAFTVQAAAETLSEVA

As to `CC(=O)Oc1ccc(CONC(=O)CCC(Cc2ccc(C(=O)O)cc2)C(=O)O)cc1` (centres undefined), the “fold change (FC)” value in the data set with Plasma [1] stood at 5. The pIC50 in [2] is less than 5.30. In the data set on Plasma [3], the Drug metabolism result was “Metabolite_Detected”. Moreover, the outcome in the data set on Rattus norvegicus [4] was Active. Moreover, the Activity entry in the data set with Rattus norvegicus [5] is “Non-Toxic”.

As to `Cc1oc(=O)oc1CONC(=O)CCC(Cc1ccc(C(=O)O)cc1)C(=O)O` (centres undefined), the Drug metabolism entry in [6] was “Metabolite detected”.

`CCOC(=O)c1ccc(CC(CCC(=O)NOCc2ccc(OC(C)=O)cc2)C(=O)OCC)cc1` (centres undefined): the pIC50 in data set [2] was less than 5.30. Also, the Drug metabolism entry in the data set with Plasma [7] is “Metabolite_Notdetected”.

As to `CC(=O)Oc1ccc(CONC(=O)CCC(Cc2ccc(C(=O)OCOC(=O)OC(C)C)cc2)C(=O)O)cc1` (centres undefined), the “fold change (FC)” value in the data set with Plasma [1] is given as 4. Also, the pIC50 in [2] was less than 5.30. For the same molecule, in the data set on Plasma [3], the Drug metabolism result is on record as “Metabolite_Detected”.

Consider `NCC1(CC(=O)O)CCCCC1`, for which the result with Rattus norvegicus [8] was Active.

Consider `CC(=O)ONC(=O)CCC(Cc1ccc(C(=O)O)cc1)C(=O)O` (centres undefined), for which the pIC50 in data set [2] is less than 5.30.

Consider `O=C(CCC(Cc1ccc(C(=O)O)cc1)C(=O)O)NO` (centres undefined), for which the pIC50 in [2] is 7.40. The Stability result in the data set on Plasma [9] is reported as “Stable”.

On to `CCOC(=O)c1ccc(CC(CCC(=O)NOCc2ccc(OC(C)=O)cc2)C(=O)O)cc1` (centres undefined), for which the pIC50 in data set [2] was less than 5.30. The results for the Drug metabolism result in the data set on Plasma [3], in the data set with Plasma [7] and in the data set with Plasma [10] were “Metabolite_Notdetected”, “Metabolite_Notdetected” and “Metabolite_Detected”, respectively.
